Calls of active or inactive are those of the source. The rule behind the calls is not given here.
What was measured:
[1] = Selectivity ratio of IC50 for human NCI-H226 cells to IC50 for mouse BAF3 cells expressing TPR-MET; format: ADME, cell-based
Summary of the method: (§1)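 Both IC50s in each ratio come from one proliferation assay. Cells were seeded and exposed the next day to a range of concentrations for 72 h, then read by SRB or MTT. IC50s were fitted by four-parameter concentration–response, with each concentration at least in triplicate and at least 2 experiments. BaF3/TPR-Met is murine pre-B BaF3 transfected with TPR-MET and puromycin-selected.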

[2] = target: T1, Hepatocyte growth factor receptor (Homo sapiens, UniProt P08581); assay: Inhibition of c-Met in HGF stimulated human U87MG cells assessed as reduction in ERK phosphorylation at Tyrosine 204 at 10 nM after 1 hr by Western blot analysis; format: cell-based; settings: U-87MG ATCC
Summary of the method: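 U87MG cells serum-starved 24 h, pretreated with compound 1 h at 37 °C, then stimulated with HGF (100 ng/mL) for 15 min. Lysed in 1× SDS sample buffer, resolved by 10% SDS-PAGE and blotted to nitrocellulose. Probed for phospho-c-Met, phospho-ERK1/2, phospho-AKT and totals, with GAPDH as loading control. ECL detection.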

[3] = Selectivity ratio of IC50 for human NCI-HCC827 cells to IC50 for human EBC1 cells; format: ADME, cell-based; summary of the method: as §1
[4] = Selectivity ratio of IC50 for human NCI-H661 cells to IC50 for human MKN45 cells; format: ADME, cell-based; settings: mkn-45; summary of the method: as §1
[5] = system: NCI-H226; assay: Antiproliferative activity against human NCI-H226 cells after 72 hrs by SRB or MTT assay; format: functional, cell-based; settings: NCI-H226, 72 h
Summary of the method: (§2)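 Cells seeded, exposed next day to a range of concentrations for 72 h. Growth read by sulforhodamine B or MTT. IC50 from four-parameter concentration-response fit. Each concentration tested at least in triplicate, with at least 2 experiments.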

[6] = AUC (0 to infinity) in Sprague-Dawley rat at 10 mg/kg, po administered as single dose; format: ADME, organism-based; set-up: dose 10 mg/kg, route oral, time infinity; settings: in vivo
[7] = target: T1, Hepatocyte growth factor receptor; assay: Inhibition of c-Met phosphorylation at Tyrosine 1235 in human MKN45 cells at 10 nM after 1 hr by Western blot analysis; format: cell-based; settings: MKN-45
Summary of the method: (§3)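 EBC-1 or MKN45 cells treated with compound 1 h at 37 °C without HGF, then lysed in 1× SDS sample buffer. Lysates run on 10% SDS-PAGE and transferred to nitrocellulose. Probed with antibodies to c-Met, phospho-c-Met, phospho-ERK1/2, phospho-AKT, AKT and GAPDH, then HRP secondary. ECL detection.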

[8] = Selectivity ratio of IC50 for human HCT116 cells to IC50 for mouse BAF3 cells expressing TPR-MET; format: ADME, cell-based; summary of the method: as §1
[9] = system: Epidermal growth factor receptor (Homo sapiens), P00533 [L858R,T790M]; assay: Inhibition of EGFR T790M/L858R double mutant (unknown origin) using poly (Glu, Tyr) 4:1 as substrate at 1000 nM incubated for 60 mins by ELISA relative to control; format: protein assay
Summary of the method: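 Recombinant kinase, ELISA on a poly(Glu,Tyr)4:1 coat (20 μg/mL). 10 μmol/L ATP in HEPES pH 7.4 with MgCl2, MnCl2, Na3VO4 and DTT; 1% DMSO. Reaction 60 min at 37 °C. Phosphotyrosine detected with PY99 and HRP anti-mouse IgG, o-phenylenediamine substrate, A490. Inhibition % versus DMSO control; two separate experiments.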

[10] = Selectivity ratio of IC50 for human 786-0 cells to IC50 for mouse BAF3 cells expressing TPR-MET; format: ADME, cell-based; summary of the method: as §1
[11] = Antitumor activity against human EBC1 cells xenografted in athymic nude mouse assessed as tumor growth inhibition at 6.25 mg/kg, po bid for 21 days measured twice a week during compound dosing relative to control; format: functional; settings: EBC-1, po, 504 h, read-out: TGI
Summary of the method: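 Nude mice bearing s.c. tumours. Cells were first grown s.c. to 700–800 mm³, then 1.5 mm³ fragments were transplanted s.c. into the right flank. Mice were randomised at 100–200 mm³ (n=6 treated, n=12 vehicle) and dosed orally twice daily for 21 days. Caliper measurement twice weekly; TV = length×width²/2. TGI taken on the final day versus vehicle; Student's t test.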

[12] = target: Tyrosine-protein kinase Mer (Homo sapiens, UniProt Q12866); assay: Inhibition of recombinant c-Mer (unknown origin) using poly (Glu, Tyr) 4:1 as substrate incubated for 60 mins by ELISA
[13] = Selectivity ratio of IC50 for human MDA-MB-231 cells to IC50 for human EBC1 cells; format: ADME, cell-based; summary of the method: as §1
[14] = target: Proto-oncogene tyrosine-protein kinase Src (Homo sapiens) (UniProt P12931); assay: Inhibition of recombinant c-Src (unknown origin) using poly (Glu, Tyr) 4:1 as substrate at 1000 nM incubated for 60 mins by ELISA relative to control
Summary of the method: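 Recombinant tyrosine kinases assayed on wells precoated with poly(Glu,Tyr)4:1 (20 µg/mL). ATP 10 µmol/L in HEPES pH 7.4 buffer with MgCl2, MnCl2, Na3VO4 and DTT; compound in 1% DMSO, 1% DMSO as control. Reaction 60 min at 37 °C. Phosphotyrosine detected with PY99 and HRP anti-mouse, o-phenylenediamine, A490. Inhibition % relative to control; two experiments.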

[15] = Selectivity ratio of IC50 for human NCI-H358 cells to IC50 for human EBC1 cells; format: ADME, cell-based; summary of the method: as §1
[16] = Selectivity ratio of IC50 for human NCI-H226 cells to IC50 for human EBC1 cells; format: ADME, cell-based; summary of the method: as §1
[17] = Selectivity ratio of IC50 for human NCI-H358 cells to IC50 for human MKN45 cells; format: ADME, cell-based; summary of the method: as §1
[18] = Antiproliferative activity against human MGC803 cells after 72 hrs by SRB or MTT assay; format: functional, cell-based; settings: MGC-803, 72 h; summary of the method: as §2
[19] = Selectivity ratio of IC50 for human U87MG cells to IC50 for mouse BAF3 cells expressing TPR-MET; format: ADME, cell-based
[20] = Antiproliferative activity against human Calu3 cells after 72 hrs by SRB or MTT assay; format: functional, cell-based; settings: Calu-3, 72 h; summary of the method: as §2
[21] = target: T1, Hepatocyte growth factor receptor; assay: Inhibition of c-Met in human EBC1 cells assessed as reduction in ERK phosphorylation at Threonine 202 at 10 nM after 1 hr by Western blot analysis; format: cell-based; summary of the method: as §3
[22] = system: SNU1; assay: Antiproliferative activity against human SNU1 cells after 72 hrs by SRB or MTT assay; format: functional, cell-based; settings: SNU1, 72 h; summary of the method: as §2
[23] = Antiproliferative activity against human U87MG cells after 72 hrs by SRB or MTT assay; format: functional, cell-based, U-87MG ATCC; settings: U-87 MG; summary of the method: as §2
[24] = Selectivity ratio of IC50 for human HCT116 cells to IC50 for human MKN45 cells; format: ADME, cell-based; settings: hct-116; summary of the method: as §1
[25] = Antiproliferative activity against human NCI-HCC827 cells after 72 hrs by SRB or MTT assay; format: functional, cell-based; settings: HCC827, 72 h; summary of the method: as §2
[26] = Selectivity ratio of IC50 for human NCI-H292 cells to IC50 for mouse BAF3 cells expressing TPR-MET; format: ADME, cell-based; summary of the method: as §1
[27] = Selectivity ratio of IC50 for human SNU1 cells to IC50 for human EBC1 cells; format: ADME, cell-based

T1 sequence (P08581 whole entry): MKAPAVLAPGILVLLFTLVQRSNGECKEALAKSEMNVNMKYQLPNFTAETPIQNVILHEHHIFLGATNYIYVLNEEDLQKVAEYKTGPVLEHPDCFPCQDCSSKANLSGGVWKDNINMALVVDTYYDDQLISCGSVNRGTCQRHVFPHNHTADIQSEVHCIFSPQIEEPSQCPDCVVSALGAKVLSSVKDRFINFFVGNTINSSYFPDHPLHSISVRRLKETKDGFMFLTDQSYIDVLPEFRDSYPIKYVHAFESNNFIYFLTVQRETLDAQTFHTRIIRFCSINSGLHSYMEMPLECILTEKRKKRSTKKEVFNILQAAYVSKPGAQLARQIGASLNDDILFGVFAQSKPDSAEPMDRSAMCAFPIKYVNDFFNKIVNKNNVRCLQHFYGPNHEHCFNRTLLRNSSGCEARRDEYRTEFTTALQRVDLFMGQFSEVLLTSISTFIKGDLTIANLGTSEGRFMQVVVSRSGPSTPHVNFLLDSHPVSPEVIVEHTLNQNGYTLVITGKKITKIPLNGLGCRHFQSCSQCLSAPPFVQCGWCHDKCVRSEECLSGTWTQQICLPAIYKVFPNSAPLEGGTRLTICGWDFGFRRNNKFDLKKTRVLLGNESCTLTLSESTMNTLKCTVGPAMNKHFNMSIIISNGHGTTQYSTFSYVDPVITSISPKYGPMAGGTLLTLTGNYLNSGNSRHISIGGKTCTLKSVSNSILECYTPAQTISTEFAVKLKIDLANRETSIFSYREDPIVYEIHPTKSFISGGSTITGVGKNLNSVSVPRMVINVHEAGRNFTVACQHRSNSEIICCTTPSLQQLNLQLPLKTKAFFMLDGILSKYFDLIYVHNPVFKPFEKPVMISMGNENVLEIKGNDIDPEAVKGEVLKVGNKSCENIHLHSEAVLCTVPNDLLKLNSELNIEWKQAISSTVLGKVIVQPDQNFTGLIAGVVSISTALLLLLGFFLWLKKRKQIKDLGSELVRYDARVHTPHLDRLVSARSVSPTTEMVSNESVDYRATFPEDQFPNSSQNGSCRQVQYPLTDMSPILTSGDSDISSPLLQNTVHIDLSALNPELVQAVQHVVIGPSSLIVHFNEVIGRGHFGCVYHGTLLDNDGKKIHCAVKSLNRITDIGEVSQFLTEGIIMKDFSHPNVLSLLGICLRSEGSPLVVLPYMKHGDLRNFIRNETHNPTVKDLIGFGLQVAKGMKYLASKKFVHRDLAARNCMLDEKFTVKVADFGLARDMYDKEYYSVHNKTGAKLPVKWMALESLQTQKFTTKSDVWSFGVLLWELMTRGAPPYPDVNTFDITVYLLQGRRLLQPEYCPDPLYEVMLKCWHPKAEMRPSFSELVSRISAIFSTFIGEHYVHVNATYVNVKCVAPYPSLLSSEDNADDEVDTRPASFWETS
Tyrosine-protein kinase Mer, sequence (Q12866 whole entry): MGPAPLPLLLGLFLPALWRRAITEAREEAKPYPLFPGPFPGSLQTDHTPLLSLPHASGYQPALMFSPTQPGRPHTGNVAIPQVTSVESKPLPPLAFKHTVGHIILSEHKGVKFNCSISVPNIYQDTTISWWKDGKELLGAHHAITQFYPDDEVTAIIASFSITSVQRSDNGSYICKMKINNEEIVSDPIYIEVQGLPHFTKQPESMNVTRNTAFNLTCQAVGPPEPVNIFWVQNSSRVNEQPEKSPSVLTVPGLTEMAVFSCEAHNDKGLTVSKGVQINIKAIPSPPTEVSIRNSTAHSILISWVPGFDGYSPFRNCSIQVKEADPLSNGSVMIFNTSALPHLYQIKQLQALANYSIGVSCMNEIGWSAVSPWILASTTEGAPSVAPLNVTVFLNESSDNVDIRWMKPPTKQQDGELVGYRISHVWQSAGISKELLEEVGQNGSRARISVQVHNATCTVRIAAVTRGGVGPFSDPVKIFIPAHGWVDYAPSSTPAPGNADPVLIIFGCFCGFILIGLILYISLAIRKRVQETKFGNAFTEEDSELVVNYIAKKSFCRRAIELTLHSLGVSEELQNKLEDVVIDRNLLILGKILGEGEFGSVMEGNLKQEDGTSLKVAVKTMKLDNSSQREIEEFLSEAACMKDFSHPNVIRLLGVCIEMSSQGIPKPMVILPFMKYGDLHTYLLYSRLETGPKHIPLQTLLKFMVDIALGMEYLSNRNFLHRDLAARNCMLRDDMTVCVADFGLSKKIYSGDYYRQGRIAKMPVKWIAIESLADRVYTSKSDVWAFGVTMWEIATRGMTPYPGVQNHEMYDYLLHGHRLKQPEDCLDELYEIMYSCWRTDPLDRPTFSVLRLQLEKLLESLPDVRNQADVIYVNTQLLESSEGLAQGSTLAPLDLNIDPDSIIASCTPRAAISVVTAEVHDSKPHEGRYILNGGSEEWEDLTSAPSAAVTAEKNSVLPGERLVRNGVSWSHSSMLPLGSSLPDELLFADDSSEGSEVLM
Epidermal growth factor receptor (Homo sapiens), P00533 [L858R,T790M], sequence (P00533 whole entry T790M/L858R, looked up): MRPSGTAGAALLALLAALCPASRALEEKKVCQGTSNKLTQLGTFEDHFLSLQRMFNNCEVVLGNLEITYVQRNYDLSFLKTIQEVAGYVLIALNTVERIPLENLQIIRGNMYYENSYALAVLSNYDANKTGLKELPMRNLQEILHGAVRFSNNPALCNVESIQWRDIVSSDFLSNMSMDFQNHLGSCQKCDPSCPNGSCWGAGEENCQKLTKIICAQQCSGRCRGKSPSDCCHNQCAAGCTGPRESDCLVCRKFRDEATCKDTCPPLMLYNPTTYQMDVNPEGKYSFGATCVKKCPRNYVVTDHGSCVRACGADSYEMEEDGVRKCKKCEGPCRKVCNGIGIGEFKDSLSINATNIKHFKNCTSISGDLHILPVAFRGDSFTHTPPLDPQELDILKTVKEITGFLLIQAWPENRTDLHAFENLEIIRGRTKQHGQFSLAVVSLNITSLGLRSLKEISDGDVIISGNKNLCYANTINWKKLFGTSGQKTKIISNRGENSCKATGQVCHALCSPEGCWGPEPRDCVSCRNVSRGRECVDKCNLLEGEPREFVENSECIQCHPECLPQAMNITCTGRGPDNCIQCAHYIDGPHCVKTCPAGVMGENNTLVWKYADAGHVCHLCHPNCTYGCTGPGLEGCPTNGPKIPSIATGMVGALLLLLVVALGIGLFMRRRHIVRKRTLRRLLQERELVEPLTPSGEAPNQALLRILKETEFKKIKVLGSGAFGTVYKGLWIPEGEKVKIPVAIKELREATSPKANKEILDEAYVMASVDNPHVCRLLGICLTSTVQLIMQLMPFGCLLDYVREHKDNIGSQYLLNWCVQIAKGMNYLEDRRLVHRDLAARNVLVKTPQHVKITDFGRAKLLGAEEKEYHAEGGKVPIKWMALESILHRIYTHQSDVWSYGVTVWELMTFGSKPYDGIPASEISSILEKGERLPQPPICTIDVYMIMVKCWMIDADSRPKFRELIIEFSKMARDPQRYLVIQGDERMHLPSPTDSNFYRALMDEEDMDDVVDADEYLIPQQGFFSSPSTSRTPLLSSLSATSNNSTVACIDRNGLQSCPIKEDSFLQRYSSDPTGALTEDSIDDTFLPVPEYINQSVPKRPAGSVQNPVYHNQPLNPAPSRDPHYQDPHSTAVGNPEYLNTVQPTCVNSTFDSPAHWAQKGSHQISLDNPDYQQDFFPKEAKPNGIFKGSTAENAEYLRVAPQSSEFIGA
Proto-oncogene tyrosine-protein kinase Src (Homo sapiens), sequence (P12931 2-536 limits assumed): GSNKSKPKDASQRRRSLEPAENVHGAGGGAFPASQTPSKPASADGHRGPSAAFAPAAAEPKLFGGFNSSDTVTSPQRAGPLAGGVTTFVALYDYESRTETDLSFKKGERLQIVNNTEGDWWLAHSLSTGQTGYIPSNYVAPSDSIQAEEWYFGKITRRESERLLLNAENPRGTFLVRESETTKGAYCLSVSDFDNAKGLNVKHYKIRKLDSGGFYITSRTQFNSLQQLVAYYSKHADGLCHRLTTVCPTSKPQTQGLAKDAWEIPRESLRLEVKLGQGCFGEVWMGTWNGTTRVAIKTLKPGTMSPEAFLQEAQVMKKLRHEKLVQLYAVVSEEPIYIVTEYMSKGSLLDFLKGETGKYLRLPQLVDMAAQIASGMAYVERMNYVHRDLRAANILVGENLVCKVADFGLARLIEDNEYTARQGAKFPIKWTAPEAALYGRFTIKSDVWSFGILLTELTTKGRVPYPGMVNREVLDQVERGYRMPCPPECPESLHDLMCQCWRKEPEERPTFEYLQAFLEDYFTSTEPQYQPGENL

Fc1ccc(-c2cnc3nnc(C(F)(F)c4ccc5ncccc5c4)n3n2)cc1
Ratio IC50 [1]: 10000
inhibition [2]: Active
Ratio IC50 [3]: 10000
Ratio IC50 [4]: > 10000
IC50 [5]: > 10 µM
AUC(0-inf) [6]: 2380 ng·h/mL
inhibition [7]: Active
Ratio IC50 [8]: 10000
inhibition [9]: 28.9%
Ratio IC50 [10]: 10000
inhibition in vivo at 6.25 mg/kg [11]: 56.9%
IC50 [12]: > 1 µM
Ratio IC50 [13]: > 10000
inhibition [14]: 13.7%
Ratio IC50 [15]: 10000
Ratio IC50 [16]: > 10000
Ratio IC50 [17]: 10000
IC50 [18]: > 10 µM
Ratio IC50 [19]: 10000
IC50 [20]: > 10 µM
inhibition [21]: Active
IC50 [22]: > 10 µM
IC50 [23]: > 10 µM
Ratio IC50 [24]: 10000
IC50 [25]: > 10 µM
Ratio IC50 [26]: 10000
Ratio IC50 [27]: 10000

Source: ChEMBL document CHEMBL3797175, “Discovery of 6-(difluoro(6-(4-fluorophenyl)-[1,2,4]triazolo[4,3-b][1,2,4]triazin-3-yl)methyl)quinoline as a highly potent and selective c-Met inhibitor” (Eur J Med Chem, 2016)
